Here are results for 87 molecules from PubChem BioAssay AID463104 (Sanford-Burnham Center for Chemical Genomics, 2010).

In all, about 330,000 compounds went through this assay and about 1,100 (0.33%) were called active. The entries come from a sample that favours actives as a whole. A number with no mark means an inactive call.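 Rule for the calls: active = versus positive control, 20 µM dose yields 30% or more activation; inactive = the rest.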

The test can be described thus: IRE1-XBP1 pathway stimulators – cell-based, CHO-XBP1 luciferase reporter, luminescence, uHTS, primary screen (AID 463104).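 Note: 100% = tunicamycin at 10 µg/mL and 0% = DMSO only wells.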 Conditions: IRE1-XBP1 UPR activation, at 20 µM, hits give high values, percent of tunicamycin response, DMSO as zero. A digest of the protocol: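 assay system = CHO-XBP1 luciferase reporter cells | amount = 1000 cells/well | buffer or medium = F12 plus 10% FBS | compound dosing = single point, 20 µM final compound, 1% DMSO | incubation = 16-18 h cell attachment at 37 °C, then 6 h compound exposure | detection = Steady-Glo luminescence read | controls = tunicamycin 10 µg/mL and vehicle-only wells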
Consider `CC1CCN(Cc2nc3c(c(=O)n(C)c(=O)n3C)n2CCc2ccccc2)CC1`, for which the activation was -0.91%.

Consider `Cc1ccc(CC2S/C(=C(/C#N)C(=O)N3CCOCC3)N(c3ccccc3)C2=O)cc1` (configuration not stated), for which the activation was -1.89%.

As to `Cc1cccc(Nc2nc3c(S(=O)(=O)c4ccccc4)nnn3c3ccccc23)c1C`, the activation is 94% (active).

`Cc1c(Br)c([N+](=O)[O-])nn1C(C)C(=O)Nc1nccs1` (configuration not stated): the activation is -1.86%.

As to `Cc1noc(C)c1CSCC(=O)N(CCC(C)C)c1c(N)n(Cc2ccccc2)c(=O)[nH]c1=O`, the activation is -4.01%.

`COc1cc(C(=O)NCC(c2ccco2)N2CCCC2)ccc1OCc1ccccc1` (configuration not stated): the activation was -1.2%.

Consider `COc1ccc(-c2cc(=O)oc3cc(OCC(=O)N(C)C4CCS(=O)(=O)C4)ccc23)cc1` (configuration not stated), for which the activation was -1.57%.

`Cc1cc(NC(=O)Nc2c[nH]c(=O)[nH]c2=O)ccc1Br`: the activation was -0.89%.

In the case of `CCc1nc(C)cn1S(=O)(=O)c1cc([N+](=O)[O-])ccc1Cl`, the activation was 45.1% (active).

In the case of `O=C(O)CCC(=O)NCc1ccc(C(=O)O)cc1`, the activation is -0.32%.

Take `COc1ccc2sc(N(CCCN(C)C)C(=O)c3ccc(S(=O)(=O)N(C)C4CCCCC4)cc3)nc2c1`: the activation is 1.32%.

For the molecule `CCN(CC)C(=O)CSC1c2ccccc2C(=O)N1c1ccccc1` (configuration not stated), the activation is 0.81%.

`O=c1c2ccccc2nc2n1C(CSCc1cccc(C(F)(F)F)c1)CS2` (configuration not stated): the activation is -4.03%.

Consider `N#Cc1ccccc1NC(=O)COc1c(Br)cc(Br)c2cccnc12`, for which the activation is 116% (active).

As to `CCN1N=C(c2ccccc2)CCC1=O`, the activation is 0.24%.

On to `Cc1nc2c(ncn2-c2ccccc2)c(=O)n1NC(=O)CN1CCCC1`, for which the activation was 0.65%.

On to `CN(c1ccccc1)S(=O)(=O)c1cccc(NC(=O)Cc2ccc(Cl)cc2)c1`, for which the activation is -1.79%.

With `CC12CN(NC(=O)c3ccc(Cl)cc3)C3(C#N)CC1CCC23C` (configuration not stated), the activation was -2.37%.

In the case of `CN(C)CCCN(C(=O)c1ccc(S(=O)(=O)N2CCCc3ccccc32)cc1)c1nc2ccc(F)cc2s1`, the activation is 20.8%.

For the molecule `Cc1ccc(C)c(NC(=O)c2ccc3nccnc3c2)c1`, the activation was 0.85%.

For `CC(C)=CCCC1(C)C=Cc2c(ccc3c2[nH]c2cc(O)c(C)cc23)O1` (configuration not stated), the activation is 46.1% (active).

As for `c1ccc2c(c1)C(=NC1CCCCC1)NC2=NC1CCCCC1`, the activation was 3.14%.

`CC(Cc1cccs1)N(Cc1ccc(Cl)cc1)C(=O)c1ccncc1` (configuration not stated): the activation is -2.77%.

As to `Cc1cccc(NC(=O)CSC(N)=O)c1C`, the activation is 0.46%.

For the molecule `OCCC1CN(Cc2ccccc2-c2ccco2)CCN1Cc1ccsc1` (configuration not stated), the activation was -1.57%.

For `Cc1cc(N2CCOCC2)nc2ccc(NC(=S)N3CCN(Cc4ccccc4)CC3)cc12`, the activation is -2.17%.

As to `COc1cccc(NC(=O)C(Sc2nnnn2C)c2ccccc2)c1` (configuration not stated), the activation was -3.49%.

As to `Cc1cccc(NC(=O)CN2CCN(C(=O)C3CCN(C(=O)/C=C/c4ccccc4)CC3)CC2)c1C`, the activation was -2.16%.

Turning to `CSc1ccccc1NC(=O)C(C)N1C(=O)c2ccccc2S1(=O)=O` (configuration not stated), the activation was 0.16%.

`COc1cccc(Cn2cc(/C=N/NC(=O)c3cc(O)cc(O)c3)c3ccccc32)c1`: the activation is -0.87%.

In the case of `CCN1C(=O)N[C@@H](c2ccccc2)[C@H](C(C)=O)[C@H]1C`, the activation was 34.5% (active).

`CCCc1nc2ccccc2c(=O)n1NC(=O)c1c(O)c2ccccc2[nH]c1=O`: the activation is -2.34%.

On to `Nc1nc(COC(=O)CCC(=O)c2ccc(Cl)cc2)nc(Nc2ccccc2)n1`, for which the activation is 1.72%.

For the molecule `COc1ccc(CN2C(CC(=O)Nc3cccnc3)c3ccc(C(F)(F)F)cc3S2(=O)=O)cc1` (configuration not stated), the activation was -0.27%.

Consider `C=CC[C@@H](CC(=O)N[C@@H](CO)Cc1ccccc1)C(=O)N[C@H](COC(=O)[C@H](CC=C)CC(=O)OC(C)(C)C)Cc1ccccc1`, for which the activation is 32.4% (active).

In the case of `CC(C)(C)n1nc(Cc2cccc3ccccc23)c(C#N)c1N`, the activation is 3.6%.

Turning to `Cc1ccc(N2C(=O)CC(Nc3cccc4ccccc34)C2=O)cc1` (configuration not stated), the activation was -0.83%.

Regarding `CCSc1nnc(-c2cc3c(s2)-c2ccccc2CC3)o1`, the activation is 3.74%.

Take `CC(C)N(C(=O)[C@H]1C[C@H](CC(=O)NCCC2=CCCCC2)C(=O)N2CCc3c([nH]c4cc(CCC(=O)N(C)C)ccc34)[C@]12C)C(C)C`: the activation is -2.39%.

Regarding `O=C(Nc1ccc2nc3n(c(=O)c2c1)CCCC3)c1ccc(Cl)nc1`, the activation was 2.35%.

As for `Cc1cc(NC(=O)CSc2nc3cc(Cl)ccc3c(=O)n2Cc2ccco2)no1`, the activation is 95.4% (active).

On to `O=C(/C=C/c1ccccc1)c1ccccc1O`, for which the activation is 78.8% (active).

With `COc1ccc(OC)c(S(=O)(=O)N2CCCC(C(=O)N3CCC(C(N)=O)CC3)C2)c1` (configuration not stated), the activation was 0.16%.

`COc1ncnc2c1N=C1CC(C)(C)CC(N)=C1S2`: the activation was -0.91%.

On to `Cc1ccc(-c2ccc(/C=C(\C#N)C(N)=S)o2)c([N+](=O)[O-])c1`, for which the activation was -0.81%.

As to `Cc1ccc(S(=O)(=O)N(CC(=O)N/N=C/c2ccc(F)cc2)c2cccc3cccnc23)cc1`, the activation is 44.4% (active).

Take `COc1cc(N=Cc2c(O)c3ccccc3oc2=O)c(OC)cc1Cl`: the activation was -0.88%.

With `CCOC(=O)N1CCN(CC(=O)n2c(C)c(C)c3ccccc32)CC1`, the activation was 1.59%.

With `COc1cc(NC(=O)CSc2nnc3ccc(-c4ccncc4)nn23)cc(OC)c1`, the activation is 4.51%.

Take `COc1ccc(-c2ccc(CCC(=O)O)n2-c2ccc(O)cc2)cc1`: the activation is -1.71%.

`CC(=O)N1CC(C)c2scc(C)[n+]2-c2ccccc21` (configuration not stated): the activation is -0.83%.

Take `COCCNC(=O)c1ccc2c(c1)ncn2-c1ccc(C)c(Cl)c1`: the activation is -1.46%.

In the case of `COc1ccc(S(=O)(=O)N(CC(=O)N/N=C/c2ccccc2C(=O)O)c2ccccc2OC)cc1`, the activation was -1.28%.

For the molecule `CC(=O)Nc1ccccc1Sc1ccc2c3c(cccc13)C(=O)N(c1ccc(C)cc1)C2=O`, the activation is 33.8% (active).

For the molecule `CCOC(=O)C(C)n1cnc2c(nnn2-c2cccc(OC)c2)c1=O` (configuration not stated), the activation was -2.11%.

For the molecule `Cc1ccc(C(=O)N/C(=C/c2ccc(-c3cccc([N+](=O)[O-])c3)o2)C(=O)NCCCN(C)C)cc1`, the activation was 0.17%.

For `COc1ccc(C2=NN(C(=O)c3ccccc3C(=O)O)C(c3ccccc3O)C2)cc1` (configuration not stated), the activation is -1.79%.

Regarding `c1ccc(-c2ccnc3nc(-n4cccc4)nn23)cc1`, the activation is 0.42%.

For the molecule `Cc1ccc(OCC(=O)Nc2ccc3oc(=O)ccc3c2)cc1C`, the activation was -0.41%.

With `CCOC(=O)/C=C/c1ccc(C(F)(F)F)cc1S(=O)(=O)NC(C)(C)C`, the activation is 3.87%.

In the case of `COCCNC(=S)c1ccc(OC)cc1`, the activation was -1.99%.

As for `N#Cc1ccc(Oc2ccc(C(F)(F)F)cc2NC(=O)c2ccc(F)cc2)cc1`, the activation was 0.22%.

For the molecule `CCN(CC(=O)NCC(=O)Nc1cccc(C)c1C)Cc1ccccc1`, the activation is -5.66%.

As for `Cc1[nH]c(=O)c(C(=O)/C=C/c2ccccc2)c2c1CCCC2`, the activation is -0.32%.

As for `Oc1cccc2ccc(/C=C/c3ccc(Br)s3)nc12`, the activation was 54.5% (active).

For `Nc1nc(Nc2ccccc2F)nc(NC2CCCCC2)c1[N+](=O)[O-]`, the activation was 11.1%.

Regarding `N#CCC(=O)N/N=C/c1cn(Cc2ccc3ccccc3c2)c2ccccc12`, the activation is 77.3% (active).

For the molecule `CN1C(=O)/C(=C/c2ccc(C(=O)NC3CCCC3)cc2)Oc2ccccc21`, the activation was 33.7% (active).

Consider `CSc1ncc(Sc2ccccc2)c(C(=O)O)n1`, for which the activation is -3.45%.

Regarding `CN(CC(=O)Nc1cccc(F)c1)C(=O)C1CSC2(C)CCC(=O)N12` (configuration not stated), the activation is 2.87%.

On to `CCOc1ccccc1C(=O)NC1CC2CCCC(C1)N2Cc1ccccc1` (configuration not stated), for which the activation is 2.18%.

For `Cc1ccc(SCC(=O)NC(=O)NCc2ccco2)c(C)c1`, the activation was 1.4%.

On to `COCCCNC(=O)[C@H]1N2C(=O)c3ccccc3C2SC1(C)C` (some centres not stated), for which the activation was 5.98%.

Turning to `COc1ccc(C(=O)COC(=O)COc2ccc(C)c(C)c2)cc1`, the activation is 0.09%.

With `CCCc1ccc(OCc2ccc(C(=O)N/N=C/c3cccc([N+](=O)[O-])c3)o2)c(OC)c1`, the activation was 35.5% (active).

On to `Cc1ccc(/C=C/C(=O)OCC(=O)Nc2cccnc2Cl)cc1`, for which the activation was -1.42%.

Take `Cc1ccc(SC(CC(=O)c2ccc(C(C)(C)C)cc2)C(=O)O)cc1` (configuration not stated): the activation was 0.27%.

As for `Cc1ccc(NC(=O)c2cccs2)cc1S(=O)(=O)N(C)C`, the activation is 1.24%.

In the case of `COc1ccc(C(C)(C)C)cc1NC(=O)CCN1C(=O)C2CCCCC2C1=O` (configuration not stated), the activation was 0.21%.

Take `Cc1ccc(NC(=O)COc2ccc(/C=C3/NC(=O)NC3=O)cc2)cc1`: the activation is -3.85%.

Take `CC(C)(C)OC(=O)C[C@@H]1C/C=C\C[C@@H](CC(=O)N[C@H](CO)Cc2ccccc2)C(=O)NC[C@@H](c2ccccc2)OC1=O`: the activation is -1.85%.

On to `CN(c1cccc(NC(=O)Nc2ccc(Cl)cc2)c1)S(C)(=O)=O`, for which the activation is 33.6% (active).

For `NC(=O)Nc1ccc(C(=O)OCC(=O)NC2CCCc3ccccc32)cc1` (configuration not stated), the activation was -2.79%.

In the case of `COc1cc(OC)c(C(=O)OC(C)C(=O)Nc2cc(C(F)(F)F)ccc2Cl)cc1OC` (configuration not stated), the activation was 1.27%.

On to `CCOC(=O)/C=c1\s/c(=C\c2ccc(C#N)cc2)c(=O)n1CC(=O)Nc1cccc(C)c1C`, for which the activation is 217% (active).

With `C=CCN(CC=C)S(=O)(=O)c1ccc(C(=O)Nc2nc3c(s2)CCc2ccccc2-3)cc1`, the activation was 35.1% (active).

Take `CN1CCN(CCCNC(=O)c2ccc(/C=C3\Oc4ccccc4N(Cc4ccc(Cl)cc4)C3=O)cc2)CC1`: the activation was 13.7%.
